From PubChem
Sampled rows, rich in hits. Any-hit rate of the full collection: about 2.9%.
C2C12 statin: protects C2C12 myotubes from simvastatin toxicity | ATP luminescence, 48 h; scaled: DMSO 0, geranylgeraniol control 100 | rescue of ATP level, % at 7.49 µM | 330,000 tested, 0.78% active | AID 602340;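 active means mean ATP rescue above about 67%, or every replicate alone reaching that limit, limit read from the data, passing the limit was not always enough; inconclusive means no clear call, values can overlap the other calls; inactive means mean under the limit and some replicate under it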;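 further: myotubes were challenged with 10 µM simvastatin during compound exposure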
S100A4 MyoIIA: S100A4-myosin IIA interaction inhibition. P26447. S100A4/TAMRA-MyoIIA peptide fluorescence polarization. inhibition, % at 10.7 µM. 360,000 tested, 0.14% active. AID 652163;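 active means mean inhibition of at least 70% across replicates, with every replicate also reaching that level; inconclusive means mean inhibition reaches 70% but some replicates fall short; inactive means mean inhibition below 70%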
Target sequence (P26447 whole entry, looked up): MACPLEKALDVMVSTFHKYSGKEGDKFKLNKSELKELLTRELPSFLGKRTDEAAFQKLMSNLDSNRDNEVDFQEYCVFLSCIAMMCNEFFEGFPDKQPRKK
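Test system – S100A4 monomer (human) · Compound – single-point compound testing · Schedule – 5 min incubation before reading · Probe or stimulus – TAMRA-labelled myosin IIA heavy-chain peptide probe, 5 nM · Benchmarks – neutral control DMSO, positive control TFP · Medium – Calcium-containing HEPES buffer, pH 7.2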
PGC1a acetyl inh: lowers PGC1a acetylation signal in U2OS cells | 350,000 tested, 0.17% active | AlphaScreen anti-acetyl-lysine; with virally co-expressed GCN5 acetyltransferase | inhibition, % at 15.6 µM | AID 651687;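 active means every replicate shows inhibition of at least 40%; inconclusive means mean inhibition at least 40% but some replicate below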;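 further: 0% = neutral control wells and 100% = positive control wells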
DENV2 CPE rescue: protects cells from dengue virus 2 cytopathic effect. 350,000 tested, 1.7% active. DENV2-infected cells, cytopathic effect rescue, plate reader. CPE inhibition, % at 9.99 µM; in the data active means CPE inhibition above about 20%, passing the limit was not always enough; inconclusive means no clear call, values can overlap the other calls; tested in BHK-21 cells;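 further: 0% = median of neutral control wells and 100% = median of positive control wells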
SIRT5 block: inhibitors of human sirtuin-5 desuccinylase; inhibition, % at 15 µM; 330,000 tested, 1.1% active; Purified SirT5, succinyl-peptide AMC, trypsin-coupled fluorescence; AID 652115; in the data active means inhibition above about 15%; inconclusive means no clear call, values can overlap the other calls
Target sequence (Q9NXA8 whole entry, looked up): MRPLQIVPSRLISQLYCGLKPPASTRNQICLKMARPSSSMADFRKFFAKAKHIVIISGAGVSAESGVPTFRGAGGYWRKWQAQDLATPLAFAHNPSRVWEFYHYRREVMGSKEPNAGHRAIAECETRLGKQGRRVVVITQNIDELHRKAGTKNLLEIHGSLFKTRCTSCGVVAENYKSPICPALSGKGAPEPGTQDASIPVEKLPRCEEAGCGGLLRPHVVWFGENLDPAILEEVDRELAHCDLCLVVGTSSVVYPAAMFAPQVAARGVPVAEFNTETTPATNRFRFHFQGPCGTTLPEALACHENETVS
* = called active by the depositor; ? = inconclusive; · = not tested or not shown.

SMILES | C2C12 statin | S100A4 MyoIIA | PGC1a acetyl inh | DENV2 CPE rescue | SIRT5 block
CN1C(=O)c2cc(NC(=O)c3ccccc3Cl)ccc2OC[C@H]2O[C@H](CC(=O)NCC(F)(F)F)CC[C@H]21 | 1 | -1 | · | 2 | 0
C[C@@H]1CN([C@@H](C)CO)C(=O)Cc2cc(NC(=O)Nc3cccc4ccccc34)ccc2O[C@@H]1CN(C)Cc1ccc(C(F)(F)F)cc1 | 98* | -4 | -10 | ? | 1
CC(C)CC#Cc1ccc([C@H]2[C@@H](CO)N3CCCCN(C(=O)c4ccc5c(c4)OCO5)C[C@@H]23)cc1 | · | 11 | 1 | 24* | 7
CSc1ccc(C=NNc2ccc(S(=O)(=O)Nc3ccccc3C(=O)O)cc2[N+](=O)[O-])cc1 | 3 | -5 | 1 | 3 | 1
CCCNC(=O)NC[C@H]1[C@@H](c2ccc(C3=CCCC3)cc2)[C@H](CO)N1C(=O)CC | -9 | -6 | -7 | -2 | 1
COc1ccc(C(=O)c2[nH]c(N)c(C(=O)NCCc3c[nH]c4ccccc34)c2-c2c(F)cccc2Cl)cc1 | · | 3 | · | 67* | -2
Cc1ccc(S(=O)(=O)N(C)C[C@H]2OCCCC[C@@H](C)Oc3ccc(NS(=O)(=O)c4ccc(F)cc4)cc3C(=O)N([C@H](C)CO)C[C@@H]2C)cc1 | 8 | -12 | -7 | 0 | 8
CC1CCCN(C(=O)Cc2ccc(F)cc2)C1 (centres undefined) | -1 | · | 75* | · | ·
CC(C)(NC(=O)c1ccccc1)c1nc2ccccc2s1 | -8 | 3 | · | 109* | ·
Cc1ccc(S(=O)(=O)N(C)C[C@H]2OCCCC[C@@H](C)Oc3ccc(NS(=O)(=O)c4ccc(F)cc4)cc3C(=O)N([C@@H](C)CO)C[C@H]2C)cc1 | 7 | 3 | -9 | -3 | 22*
O=C(c1ccc(F)cc1)N1CC(=O)N2[C@H](C1)[C@H](c1ccc(C#CCC3CCCC3)cc1)[C@@H]2CO | · | 11 | -10 | -4 | 19*
Cc1ccc(OCCOCCN2CCCC2)c(Br)c1 | -4 | -8 | -22 | 44* | -2
CCN1CCN(C(=O)CN(CC)S(=O)(=O)c2ccc3ccccc3c2)CC1 | 0 | -4 | · | -4 | 23*
CCOC(=O)Cn1c(=O)c2c(nc3n2CCN3Cc2ccccc2)n(C)c1=O | 134* | · | 4 | · | ·
NC(=O)C1CCN(CC(O)COc2ccc(-c3ccccc3)cc2)CC1 (centres undefined) | 6 | -5 | -9 | 50* | -2
COc1ccc(OCC(=O)Nc2ccc(NC(=O)c3cccs3)cc2)cc1 | -1 | -2 | · | 0 | 102*
CCOC(=O)C1CCN(S(=O)(=O)c2ccc(C(C)=O)cc2)CC1 | -1 | · | 3 | · | ·
C[C@@H]1CN([C@H](C)CO)C(=O)Cc2cc(NC(=O)Nc3cccc4ccccc34)ccc2O[C@@H]1CN(C)C(=O)NC1CCCCC1 | -22 | 17 | -17 | 22* | 9
COc1cccc(-c2cnc3c(NC(C)=O)cc(-c4ccncc4)cn23)c1 | -18 | 8 | 5 | -9 | 0
N#C/C(C(=O)N1CCCCC1)=C1/N=C(NC(=O)c2ccc(F)cc2)c2ccccc21 | 86* | 2 | -3 | -2 | -2
C[C@H](CO)N1C[C@H](C)[C@@H](CN(C)C(=O)Nc2ccc(F)cc2)OCc2ccccc2-c2c(n(C)c3ccccc23)C1=O | · | -2 | -1 | -3 | 15*
COc1ccc(CN(C)C[C@H]2Oc3ccc(NC(=O)C4CCCCC4)cc3C(=O)N([C@@H](C)CO)C[C@@H]2C)cc1 | -4 | -3 | -7 | -3 | -1
C[C@H](CO)N1C[C@H](C)[C@@H](CN(C)Cc2ccc(Oc3ccccc3)cc2)Oc2c(NC(=O)NC3CCCCC3)cccc2C1=O | · | 5 | -13 | 0 | -4
Cc1ccc(S(=O)(=O)Nc2ccc3c(c2)CC(=O)N([C@H](C)CO)C[C@H](C)[C@H](CN(C)S(=O)(=O)c2ccc(C)cc2)O3)cc1 | ? | 5 | 6 | -1 | 6
CCCN1C[C@@H](C)[C@@H](OC)CN(C)C(=O)c2cc(NS(=O)(=O)c3ccccc3)ccc2OC[C@@H]1C | 3 | 0 | 9 | -2 | -2
SMILES | C2C12 statin | S100A4 MyoIIA | PGC1a acetyl inh | DENV2 CPE rescue | SIRT5 block
CCC(=O)N(C)C[C@@H]1Oc2cc(-c3ccc(F)cc3)ccc2S(=O)(=O)N([C@H](C)CO)C[C@@H]1C | -11 | 16 | -6 | -7 | 2
Cc1noc(C)c1NC(=O)Nc1ccc2c(c1)C(=O)N([C@H](C)CO)C[C@H](C)[C@@H](CN(C)C(=O)Nc1ccccc1)OCCCC[C@H](C)O2 | 24 | -9 | 3 | 10 | -2
Cc1ccc(S(=O)(=O)N(C)C[C@H]2OCCCC[C@H](C)Oc3ccc(NS(=O)(=O)c4ccc(F)cc4)cc3C(=O)N([C@H](C)CO)C[C@H]2C)cc1 | 17 | 15 | 3 | 0 | 25*
COc1ccc(NC(=O)N(C)C[C@H]2Oc3c(NC(=O)CCCCCC(=O)Nc4ccccc4N)cccc3C(=O)N([C@@H](C)CO)C[C@H]2C)cc1 | · | 13 | 2 | 34* | ·
CC(C)C#Cc1ccc([C@H]2[C@@H](CO)N3C(=O)CN(C(=O)C4CCCCC4)C[C@H]23)cc1 | · | 0 | -15 | -9 | 1
CCc1nc2ccc(C(=O)N3CCN(CC)CC3)cc2nc1CC | 7 | -25 | 3 | -1 | -1
O=C(N[C@H]1C=C[C@@H](CC(=O)N2CCN(c3ccccc3)CC2)O[C@H]1CO)c1ccccc1 | 6 | 0 | -4 | 71* | 2
CCOc1cc(C(=O)N(C)CC(=O)Nc2cccc3ccccc23)ccc1OC | 6 | 1 | 4 | 42* | -3
CO[C@H]1CN(C)C(=O)c2cc(NC(=O)CC(F)(F)F)ccc2OC[C@H](C)N(C(=O)C2CCOCC2)C[C@@H]1C | · | -24 | 8 | 27* | -5
C[C@@H]1CN([C@H](C)CO)C(=O)c2cc(-c3cccc(F)c3)cnc2O[C@H]1CN(C)C | 10 | -14 | 1 | 3 | -2
C/C=C/c1cnc2c(c1)C(=O)N([C@H](C)CO)C[C@H](C)[C@H](CN(C)C(=O)c1cccnc1)O2 | -2 | 47 | · | -9 | 1
Cc1ccc(S(=O)(=O)Nc2ccc3c(c2)C(=O)N([C@@H](C)CO)C[C@H](C)[C@@H](CN(C)S(=O)(=O)c2ccc(F)cc2)OCCCC[C@@H](C)O3)cc1 | · | -8 | -21 | 8 | 15
CCCNC(=O)N1C[C@@H](O)COC[C@H]2O[C@@H](CC(=O)N3CCOCC3)CC[C@@H]21 | -2 | 8 | 0 | -10 | 1
COc1ccc(Nc2c(-c3ccc(C)cc3)nc3cnccn23)cc1 | · | -2 | -4 | 1 | 18*
CCCN1C[C@H](C)[C@@H](OC)CN(C)C(=O)c2ccc(NC(=O)c3ccccc3F)cc2OC[C@H]1C | -2 | 2 | 2 | 1 | 7
